In brackets after ≈: the same amount, converted by molar mass. Where two headings read alike, the source gives them in different places.
How the values were obtained:
[1] = system: Pseudomonas aeruginosa (MCCB 0035); assay: Agar disk diffusion, inhibition zone; assay type: cell-based; conditions: 100 µg/8 mm disc, triplicate, mean ± SD
Human Coronavirus (229E) = assay: CPE reduction assay in HEL cells; assay type: cell-based; conditions: read-out: Antiviral EC50, Human Coronavirus (229E)
[2] = system: Candida albicans (NCIM 2087); assay: MIC, broth microdilution; assay type: cell-based; conditions: NCIM2087, read-out: Minimum inhibitory concentration (MIC), CA
How it was run: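 CLSI broth microdilution in Sabouraud liquid medium, with test compound two-fold serially diluted from 512 to 0.25. Fungal broth culture grown 24 h at 35 °C to 0.5 McFarland turbidity, then adjusted with sterile solution to a final […] inoculum. MIC expressed in µg/mL.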

[3] = system: Lactobacillus casei (NCIM-2651); assay: Agar disk diffusion, inhibition zone; assay type: cell-based; conditions: 100 µg/8 mm disc, triplicate, mean ± SD
[4] = system: Aspergillus fumigatus (NCIM 2081); assay: MIC, broth microdilution; assay type: cell-based; conditions: NCIM2081, read-out: Minimum inhibitory concentration (MIC), AF
How it was run: (§1)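 Antifungal MICs by CLSI broth microdilution in Sabouraud liquid medium. Test compounds and standard drugs are serially diluted two-fold from 512 to 0.25. The fungal broth culture is grown 24 h at 35 °C to a 0.5 McFarland turbidity, then adjusted with sterile solution to the final inoculum.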

[5] = system: Aspergillus niger (NCIM 2191); assay: Agar disk diffusion, inhibition zone; assay type: cell-based; conditions: 100 µg/8 mm disc, triplicate, mean ± SD
How it was run: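 For the fungal strain, discs soaked in test compound solution (DMSO stock diluted with distilled water) sat on seeded Mueller-Hinton agar. Clotrimazole was the reference. Incubation ran 48 h at 35 °C, in triplicate. Zone of growth inhibition recorded in mm as the mean diameter around each disc.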

[6] = system: Aspergillus niger (NCIM 2191); assay: MIC, broth microdilution; assay type: cell-based; conditions: NCIM2191, read-out: Minimum inhibitory concentration (MIC), AN
How it was run: as §1

Para-influenza-3 virus = assay: CPE reduction assay in Vero cells; assay type: cell-based, Parainfluenza-3 virus; conditions: Vero, read-out: Antiviral EC50, Para-influenza-3 virus
[7] = system: Escherichia coli (ATCC 8739); assay: MIC, broth microdilution; assay type: cell-based; conditions: ATCC8739, read-out: Minimum inhibitory concentration (MIC), EC
How it was run: (§2)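 Broth microdilution per CLSI in Mueller-Hinton broth, using two-fold serial dilutions of test compound and reference drugs from 512 to 0.25. Bacterial broth cultures were grown 2-6 h to 0.5 McFarland turbidity, then diluted with sterile solution to the final inoculum. MIC is reported in µg/mL.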

Influenza B B/Ned/537/05 = assay: CPE reduction assay in MDCK cells; assay type: cell-based; conditions: Influenza B virus, read-out: Antiviral EC50, Influenza B B/Ned/537/05, MTS
[8] = system: Cryptococcus neoformans (ATCC 9011); assay: MIC, broth microdilution; assay type: cell-based; conditions: ATCC9011, read-out: Minimum inhibitory concentration (MIC), CN
How it was run: as §1

[9] = system: Bacillus cereus (NCIM-2458); assay: Agar disk diffusion, inhibition zone; assay type: cell-based; conditions: 100 µg/8 mm disc, triplicate, mean ± SD
Sindbis virus = assay: CPE reduction assay in Vero cells; assay type: cell-based; conditions: read-out: Antiviral EC50, Sindbis virus
Vero cells = conditions: Vero cell cultures; microscopically detectable alteration of normal cell morphology
[10] = system: Cryptococcus neoformans (ATCC 9011); assay: Agar disk diffusion, inhibition zone; assay type: cell-based; conditions: 100 µg/8 mm disc, triplicate, mean ± SD
Reovirus-1 = assay: CPE reduction assay in Vero cells; assay type: cell-based; conditions: read-out: Antiviral EC50, Reovirus-1
[11] = system: Influenza A/H3N2 A/HK/7/87; assay: CPE reduction assay in MDCK cells; assay type: cell-based; conditions: Influenza A virus
[12] = system: Aspergillus fumigatus (NCIM 2081); assay: Agar disk diffusion, inhibition zone; assay type: cell-based; conditions: 100 µg/8 mm disc, triplicate, mean ± SD
Coxsackie virus B4 = assay: CPE reduction assay in Vero cells; assay type: cell-based; conditions: Enterovirus B, read-out: Antiviral EC50, Coxsackie virus B4
[13] = system: Pseudomonas aeruginosa (MCCB 0035); assay: MIC, broth microdilution; assay type: cell-based; conditions: read-out: Minimum inhibitory concentration (MIC), PA
How it was run: as §2

[14] = system: Salmonella typhimurium (NCIM-2501); assay: Agar disk diffusion, inhibition zone; assay type: cell-based; conditions: 100 µg/8 mm disc, triplicate, mean ± SD
[15] = system: Klebsiella aerogenes (NCIM-2098); assay: MIC, broth microdilution; assay type: cell-based; conditions: NCIM2098, read-out: Minimum inhibitory concentration (MIC), KA
How it was run: (§3)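 Antibacterial MICs by CLSI broth microdilution in Mueller-Hinton broth. Test compounds and standard drugs are serially diluted two-fold from 512 to 0.25. The bacterial broth culture is grown 2-6 h to a 0.5 McFarland turbidity, then adjusted with sterile solution to the final inoculum.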

Punta Toro virus = assay: CPE reduction assay in Vero cells; assay type: cell-based; conditions: read-out: Antiviral EC50, Punta Toro virus
MT4 cells = conditions: MT4 cell cultures; colorimetric MTT cell viability assay
[16] = system: Escherichia coli (ATCC 8739); assay: Agar disk diffusion, inhibition zone; assay type: cell-based; conditions: 100 µg/8 mm disc, triplicate, mean ± SD
How it was run: (§4)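 Agar disk diffusion on Mueller-Hinton agar plates seeded with a standard bacterial suspension. Test compound stock in DMSO, diluted with distilled water; 8 mm sterile filter-paper discs soaked in the solution. Ampicillin was the reference. Plates incubated at 35 °C for 24 h, in triplicate. Read-out is the average inhibition-zone diameter (mm) around each disc.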

[17] = system: Staphylococcus aureus (ATCC 29213); assay: MIC, broth microdilution; assay type: cell-based; conditions: ATCC29213, read-out: Minimum inhibitory concentration (MIC), SA
How it was run: as §3

[18] = system: Staphylococcus aureus (ATCC 29213); assay: Agar disk diffusion, inhibition zone; assay type: cell-based; conditions: 100 µg/8 mm disc, triplicate, mean ± SD
How it was run: as §4

[19] = system: Candida albicans (NCIM 2087); assay: Agar disk diffusion, inhibition zone; assay type: cell-based; conditions: 100 µg/8 mm disc, triplicate, mean ± SD
[20] = system: Madin Darby canine kidney (MDCK) cells; conditions: dog
Vaccinia virus = assay: microbe, parasite or virus in culture; assay type: cell-based; conditions: Orthopoxvirus vaccinia, HEL, read-out: Antiviral EC50, Vaccinia virus
[21] = system: Human embryonic lung (HEL) cells; conditions: HEL cell cultures; microscopically detectable alteration of normal cell morphology
[22] = system: Streptococcus pneumonia (ATCC 49619); assay: Agar disk diffusion, inhibition zone; assay type: cell-based; conditions: 100 µg/8 mm disc, triplicate, mean ± SD
Adeno virus-2 = assay: CPE reduction assay in HEL cells; assay type: cell-based; conditions: read-out: Antiviral EC50, Adeno virus-2
[23] = system: Klebsiella aerogenes (NCIM-2098); assay: Agar disk diffusion, inhibition zone; assay type: cell-based; conditions: 100 µg/8 mm disc, triplicate, mean ± SD
Yellow Fever virus = assay: microbe, parasite or virus in culture; assay type: cell-based; conditions: Yellow fever virus, Vero, read-out: Antiviral EC50, Yellow Fever virus
[24] = system: Bacillus cereus (NCIM-2458); assay: MIC, broth microdilution; assay type: cell-based; conditions: NCIM2458, read-out: Minimum inhibitory concentration (MIC), BC
How it was run: as §2

[25] = system: Influenza A/H1N1 A/Ned/378/05; assay: CPE reduction assay in MDCK cells; assay type: cell-based; conditions: Influenza A virus
[26] = read-out: Antiviral EC50, Influenza A/H3N2 A/HK/7/87, MTS
[27] = read-out: Antiviral EC50, Influenza A/H3N2 A/HK/7/87, visual CPE score
[28] = read-out: Antiviral EC50, Influenza A/H1N1 A/Ned/378/05, MTS
[29] = read-out: Antiviral EC50, Influenza A/H1N1 A/Ned/378/05, visual CPE score

Compound | Diameter of growth inhibition zone, PA [1] [mm] | EC50 (Human Coronavirus (229E)) [µM] | MIC [2] [µg/mL] | Diameter of growth inhibition zone, LC [3] [mm] | MIC [4] [µg/mL] | Diameter of growth inhibition zone, AN [5] [mm] | MIC [6] [µg/mL] | EC50 (Para-influenza-3 virus) [µM] | MIC [7] [µg/mL] | EC50 (Influenza B B/Ned/537/05) [µM] | MIC [8] [µg/mL] | Diameter of growth inhibition zone, BC [9] [mm] | EC50 (Sindbis virus) [µM] | Minimum cytotoxic conc. (Vero cells) [µM] | Diameter of growth inhibition zone, CN [10] [mm] | EC50 (Reovirus-1) [µM] | EC50 [11, 26] [µM] | EC50 [11, 27] [µM] | Diameter of growth inhibition zone, AF [12] [mm] | EC50 (Coxsackie virus B4) [µM] | also measured
Cc1ccc(S(=O)(=O)N2C(=O)CSC2c2ccccc2O)cc1 (centres unmarked) [5k, 2-(2-Hydroxyphenyl)-3-[(4-methylphenyl)sulfonyl]-1,3-thiazolidin-4-one] | 17.5 ± 0.6 | > 100 | 16 (≈ 45.8 µM) | 10 ± 1.25 | 32 (≈ 91.6 µM) | 15 ± 0.93 | 32 (≈ 91.6 µM) | > 100 | 32 (≈ 91.6 µM) | > 100 | 64 (≈ 183 µM) | 10 ± 0.3 | > 100 | >100 | 11 ± 1.2 | > 100 | > 100 | > 100 | 13 ± 1.5 | > 100 | MIC [13]: 32 µg/mL (≈ 91.6 µM); Diameter of growth inhibition zone, ST [14]: 10 ± 0.8 mm; MIC [15]: 32 µg/mL (≈ 91.6 µM); EC50 (Punta Toro virus): > 100 µM; Minimum cytotoxic conc. (MT4 cells): >125 µM; Diameter of growth inhibition zone, EC [16]: 18.8 ± 0.9 mm; MIC [17]: 64 µg/mL (≈ 183 µM); Diameter of growth inhibition zone, SA [18]: 16 ± 0.32 mm; Diameter of growth inhibition zone, CA [19]: 16 ± 0.32 mm; Cytotoxicity, Minimum cytotoxic conc. [20]: >100 µM; EC50 (Vaccinia virus): > 100 µM; Minimum cytotoxic conc. [21]: >100 µM; Diameter of growth inhibition zone, SP [22]: 08 ± 0.3 mm; EC50 (Adeno virus-2): > 100 µM; Diameter of growth inhibition zone, KA [23]: 12 ± 0.48 mm; EC50 (Yellow Fever virus): > 100 µM; MIC [24]: 64 µg/mL (≈ 183 µM); EC50 [25, 28]: > 100 µM; EC50 [25, 29]: > 100 µM
Cc1ccc(S(=O)(=O)N2C(=O)CSC2c2ccc(C(C)C)cc2)cc1 (centres unmarked) [5n, 3-[(4-Methylphenyl)sulfonyl]-2-[4-(propan-2-yl)phenyl]-1,3-thiazolidin-4-one] | 8.5 ± 1.5 | > 100 | > 256 | 07 ± 0.30 | > 512 | 10 ± 1.2 | > 256 | > 100 | > 256 | > 100 | > 512 | 07 ± 0.1 | > 100 | >100 | 5 ± 0.3 | > 100 | > 100 | > 100 | 9.5 ± 0.9 | > 100 | MIC [13]: > 256 µg/mL; Diameter of growth inhibition zone, ST [14]: 07 ± 1.5 mm; MIC [15]: > 256 µg/mL; EC50 (Punta Toro virus): > 100 µM; Minimum cytotoxic conc. (MT4 cells): >125 µM; Diameter of growth inhibition zone, EC [16]: 08 ± 0.65 mm; MIC [17]: > 256 µg/mL; Diameter of growth inhibition zone, CA [19]: 9 ± 1.5 mm; Cytotoxicity, Minimum cytotoxic conc. [20]: >100 µM; EC50 (Vaccinia virus): > 100 µM; Minimum cytotoxic conc. [21]: >100 µM; Diameter of growth inhibition zone, SP [22]: 07 ± 0.6 mm; EC50 (Adeno virus-2): > 100 µM; Diameter of growth inhibition zone, KA [23]: 07 ± 0.7 mm; EC50 (Yellow Fever virus): > 100 µM; MIC [24]: > 256 µg/mL; EC50 [25, 28]: > 100 µM; EC50 [25, 29]: > 100 µM
